Results from ChEMBL document CHEMBL5303300, “EUbOPEN Chemogenomics Library - Multiplex” (2023).
Values joined by “and” are separate entries in the source; they are usually repeats but may differ in a detail not shown here. Equal values may be shown once.

Experiments:
U2OS = assay: Multiplex assay against U2OS; assay type: toxicity, cell-based; conditions: human, number of replicates 2
How it was run: (§1)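 With compound added, live cells were imaged on a CQ1 microscope at 37°C and 5% CO2; staining with Hoechst33342, BioTracker Green Microtubule Cytoskeleton Dye, MitoTracker Red and Annexin V Alexa Fluor 680 had been done at seeding. The CellPathfinder machine-learning gating scheme split cells into Hoechst high-intensity objects or normal cells, normal cells into healthy, pyknosed or fragmented nuclei, and pyknosed cells into mitotic or apoptotic. The tubulin, mitochondrial-mass and membrane-permeability phenotypes are per cents of healthy-nucleus cells.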

Fibroblast = assay: Multiplex assay against human fibroblast; assay type: toxicity, cell-based; conditions: number of replicates 2; how it was run: as §1
[1] = 24 h, 10 µM, compound concentration 10 uM
[2] = 48 h, 1 µM, compound concentration 1 uM
[3] = 48 h, 10 µM, compound concentration 10 uM
[4] = 12 h, 1 µM, compound concentration 1 uM
[5] = 12 h, 10 µM, compound concentration 10 uM
[6] = 24 h, 1 µM, compound concentration 1 uM

In the case of `CCn1ccc(Nc2ncc3c(n2)-c2c(nn(C)c2-c2ccc(-c4cnn(C)c4)cc2Cl)CC3)n1`, the “Population Apoptotic (%)” value (U2OS; [1]) is reported as 83% and 63%, the “Population Fragmented Nuclei (%)” value (U2OS; [1]) is reported as 8% and 5% and the “Population Healthy Nuclei (%)” value (U2OS; [1]) is reported as 75% and 82%. The “Population Hoechst High Intensity Objects (%)” value (U2OS; [1]) was 0%, the “Population Membrane Permeable-Phenotype (%)” value (U2OS; [1]) was 7% and 2% and the “Population Mitochondria Different-Phenotype (%)” value (U2OS; [1]) was 18% and 6%. For the same compound, the “Population Mitotic Cells (%)” value (U2OS; [1]) was 16% and 36%, the “Population Normal (%)” value (U2OS; [1]) was 100% and the “Population Pyknosed Nuclei (%)” value (U2OS; [1]) was 16% and 11%. For the same compound, the “Population Tubulin-Different-Phenotype (%)” value (U2OS; [1]) was 44% and 29%, the “Population Apoptotic (%)” value (U2OS; [2]) was 63% and 100% and the “Population Healthy Nuclei (%)” value (U2OS; [2]) was 89% and 77%. For the same compound, the “Population Hoechst High Intensity Objects (%)” value (U2OS; [2]) was 0%, the “Population Membrane Permeable-Phenotype (%)” value (U2OS; [2]) was 1% and 8% and the “Population Mitochondria Different-Phenotype (%)” value (U2OS; [2]) was 0% and 4%. The “Population Normal (%)” value (U2OS; [2]) was 100%, the “Population Pyknosed Nuclei (%)” value (U2OS; [2]) was 7% and 9% and the “Population Tubulin-Different-Phenotype (%)” value (U2OS; [2]) was 81% and 40%. The “Population Apoptotic (%)” value (U2OS; [3]) was 68% and 75%, the “Population Fragmented Nuclei (%)” value (U2OS; [3]) was 8% and 3% and the “Population Healthy Nuclei (%)” value (U2OS; [3]) was 55% and 80%. The “Population Hoechst High Intensity Objects (%)” value (U2OS; [3]) was 0%, the “Population Membrane Permeable-Phenotype (%)” value (U2OS; [3]) was 4% and 3% and the “Population Mitochondria Different-Phenotype (%)” value (U2OS; [3]) was 12% and 4%. For the same compound, the “Population Mitotic Cells (%)” value (U2OS; [3]) was 31% and 25%, the “Population Normal (%)” value (U2OS; [3]) was 100% and 99% and the “Population Pyknosed Nuclei (%)” value (U2OS; [3]) was 35% and 16%. The “Population Tubulin-Different-Phenotype (%)” value (U2OS; [3]) was 44% and 35%, the “Population Apoptotic (%)” value (Fibroblast; [4]) was 36% and 33% and the “Population Fragmented Nuclei (%)” value (Fibroblast; [4]) was 11% and 9%. The “Population Healthy Nuclei (%)” value (Fibroblast; [4]) was 71% and 65%, the “Population Hoechst High Intensity Objects (%)” value (Fibroblast; [4]) was 0% and the “Population Membrane Permeable-Phenotype (%)” value (Fibroblast; [4]) was 8% and 7%. The “Population Mitochondria Different-Phenotype (%)” value (Fibroblast; [4]) was 1% and 2%, the “Population Mitotic Cells (%)” value (Fibroblast; [4]) was 63% and 66% and the “Population Normal (%)” value (Fibroblast; [4]) was 99%. For the same compound, the “Population Pyknosed Nuclei (%)” value (Fibroblast; [4]) was 17% and 25%, the “Population Tubulin-Different-Phenotype (%)” value (Fibroblast; [4]) was 14% and 18% and the “Total Cell Count” value (Fibroblast; [4]) was 258 and 213. For the same compound, the “Population Apoptotic (%)” value (Fibroblast; [5]) was 51% and 48%, the “Population Fragmented Nuclei (%)” value (Fibroblast; [5]) was 11% and the “Population Healthy Nuclei (%)” value (Fibroblast; [5]) was 75% and 69%. For the same compound, the “Population Hoechst High Intensity Objects (%)” value (Fibroblast; [5]) was 0%, the “Population Membrane Permeable-Phenotype (%)” value (Fibroblast; [5]) was 5% and 6% and the “Population Mitochondria Different-Phenotype (%)” value (Fibroblast; [5]) was 2% and 1%. For the same compound, the “Population Mitotic Cells (%)” value (Fibroblast; [5]) was 48% and 51%, the “Population Normal (%)” value (Fibroblast; [5]) was 100% and the “Population Pyknosed Nuclei (%)” value (Fibroblast; [5]) was 13% and 19%. For the same compound, the “Population Tubulin-Different-Phenotype (%)” value (Fibroblast; [5]) was 56% and 41%, the “Total Cell Count” value (Fibroblast; [5]) was 204 and 191 and the “Population Apoptotic (%)” value (Fibroblast; [6]) was 40% and 49%. The “Population Fragmented Nuclei (%)” value (Fibroblast; [6]) was 10% and 7%, the “Population Healthy Nuclei (%)” value (Fibroblast; [6]) was 75% and 66% and the “Population Hoechst High Intensity Objects (%)” value (Fibroblast; [6]) was 0%. For the same compound, the “Population Membrane Permeable-Phenotype (%)” value (Fibroblast; [6]) was 2% and 6%, the “Population Mitochondria Different-Phenotype (%)” value (Fibroblast; [6]) was 0% and 1% and the “Population Mitotic Cells (%)” value (Fibroblast; [6]) was 59% and 50%. For the same compound, the “Population Normal (%)” value (Fibroblast; [6]) was 100% and 99%, the “Population Pyknosed Nuclei (%)” value (Fibroblast; [6]) was 13% and 25% and the “Population Tubulin-Different-Phenotype (%)” value (Fibroblast; [6]) was 7% and 8%. The “Total Cell Count” value (Fibroblast; [6]) was 239 and 234, the “Population Apoptotic (%)” value (Fibroblast; [1]) was 60% and 55% and the “Population Fragmented Nuclei (%)” value (Fibroblast; [1]) was 8% and 6%. The “Population Healthy Nuclei (%)” value (Fibroblast; [1]) was 78% and 77%, the “Population Hoechst High Intensity Objects (%)” value (Fibroblast; [1]) was 0% and the “Population Membrane Permeable-Phenotype (%)” value (Fibroblast; [1]) was 1% and 4%. The “Population Mitochondria Different-Phenotype (%)” value (Fibroblast; [1]) was 1% and 2%, the “Population Mitotic Cells (%)” value (Fibroblast; [1]) was 40% and 44% and the “Population Normal (%)” value (Fibroblast; [1]) was 100% and 99%. For the same compound, the “Population Pyknosed Nuclei (%)” value (Fibroblast; [1]) was 12% and 15%, the “Population Tubulin-Different-Phenotype (%)” value (Fibroblast; [1]) was 62% and 39% and the “Total Cell Count” value (Fibroblast; [1]) was 202 and 187. The “Population Apoptotic (%)” value (Fibroblast; [2]) was 71% and 69%, the “Population Fragmented Nuclei (%)” value (Fibroblast; [2]) was 13% and 12% and the “Population Healthy Nuclei (%)” value (Fibroblast; [2]) was 75% and 67%. The “Population Hoechst High Intensity Objects (%)” value (Fibroblast; [2]) was 0%, the “Population Membrane Permeable-Phenotype (%)” value (Fibroblast; [2]) was 2% and 3% and the “Population Mitochondria Different-Phenotype (%)” value (Fibroblast; [2]) was 0%. The “Population Mitotic Cells (%)” value (Fibroblast; [2]) was 28% and 30%, the “Population Normal (%)” value (Fibroblast; [2]) was 99% and 100% and the “Population Pyknosed Nuclei (%)” value (Fibroblast; [2]) was 11% and 19%. The “Population Tubulin-Different-Phenotype (%)” value (Fibroblast; [2]) was 6% and 7%, the “Total Cell Count” value (Fibroblast; [2]) was 252 and 233 and the “Population Apoptotic (%)” value (Fibroblast; [3]) was 84% and 82%. The “Population Fragmented Nuclei (%)” value (Fibroblast; [3]) was 14% and 8%, the “Population Healthy Nuclei (%)” value (Fibroblast; [3]) was 68% and 75% and the “Population Hoechst High Intensity Objects (%)” value (Fibroblast; [3]) was 0%. For the same compound, the “Population Membrane Permeable-Phenotype (%)” value (Fibroblast; [3]) was 2% and 3%, the “Population Mitochondria Different-Phenotype (%)” value (Fibroblast; [3]) was 4% and 3% and the “Population Mitotic Cells (%)” value (Fibroblast; [3]) was 15% and 17%. The “Population Normal (%)” value (Fibroblast; [3]) was 100%, the “Population Pyknosed Nuclei (%)” value (Fibroblast; [3]) was 16% and the “Population Tubulin-Different-Phenotype (%)” value (Fibroblast; [3]) was 56% and 38%. The “Total Cell Count” value (Fibroblast; [3]) was 195 and 170.
